Test results reported in ChEMBL document CHEMBL2406979, “Antitumor activity of 2-hydroxycinnamaldehyde for human colon cancer cells through suppression of β-catenin signaling” (J Nat Prod, 2013).
Active and inactive are the calls of the source. No cut-off for these calls is given here.

Test system: HEK293
Assay: Inhibition of Wnt/beta-catenin (unknown origin) signaling pathway expressed in HEK293 cells assessed as inhibition of TCF4 transcriptional activity at 5 to 40 uM after 24 hrs by TOPflash reporter gene assay
Assay type: cell-based
Conditions: Homo sapiens
Method in brief: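 HEK293 cells seeded at 1.5 × 10^4 per well and cotransfected (Lipofectamine 2000) with TOPflash luciferase reporter 0.1 μg, Renilla 0.005 μg for normalization, pcDNA β-catenin 0.02 μg and TCF4 expression vector 0.004 μg to activate Wnt; 24 h later treated with compound or solvent for 24 h; dual luciferase read-out, Renilla-normalized, relative to vehicle; triplicate.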

In the case of `COc1ccccc1/C=C/C=O`, the inhibition is reported as “Active”.
